Experimental findings from ChEMBL document CHEMBL4270565, “Design, synthesis and antimicrobial evaluation of propylene-tethered ciprofloxacin-isatin hybrids” (Eur J Med Chem, 2018) are described below.

SMILES strings stand for the structures. In brackets after ≈: the same amount, converted by molar mass. Some results are limits rather than exact numbers.

The test system of the first assay is Mycobacterium tuberculosis. Briefly: Antimycobacterial activity against isoniazid/rifampicin/ethambutol-resistant Mycobacterium tuberculosis after 7 days. It is filed as functional. As to conditions: 168 h. The method, boiled down:
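Rapid direct susceptibility test in 48-well plates. Two-fold dilutions of compound from DMSO stocks were mixed with an equal volume of bacterial suspension. Medium-only wells served as growth controls and water-only wells as no-growth controls. Plates were sealed and held at 37 C in a humid box, and controls were checked at 3 days. MIC (90% growth inhibition) was read visually by high-magnification observation of the cells and re-read at 7 days.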
As to `CO/N=C1\C(=O)N(CCCN2CCN(c3cc4c(cc3F)c(=O)c(C(=O)O)cn4C3CC3)CC2)c2ccccc21`, the MIC90 (commonly an inhibitory concentration at the 90% level, which refers to growth in some studies and to a panel of isolates in others) worked out at 2 µg/mL (≈ 3.65 µM).

`CO/N=C1\C(=O)N(CCCN2CCN(c3cc4c(cc3F)c(=O)c(C(=O)OCCCN3C(=O)/C(=N/OC)c5ccccc53)cn4C3CC3)CC2)c2ccccc21` yielded an MIC90 of 64 µg/mL (≈ 83.8 µM).

Consider `CCO/N=C1\C(=O)N(CCCN2CCN(c3cc4c(cc3F)c(=O)c(C(=O)OCCCN3C(=O)/C(=N/OCC)c5ccccc53)cn4C3CC3)CC2)c2ccccc21`, for which the MIC90 came out at 64 µg/mL (≈ 80.8 µM).

The compound `CCO/N=C1\C(=O)N(CCCN2CCN(c3cc4c(cc3F)c(=O)c(C(=O)O)cn4C3CC3)CC2)c2ccc(C)cc21` yielded an MIC90 of 4 µg/mL (≈ 6.95 µM).

`Cc1ccc2c(c1)C(=O)C(=O)N2CCCOC(=O)c1cn(C2CC2)c2cc(N3CCN(CCCN4C(=O)C(=O)c5cc(C)ccc54)CC3)c(F)cc2c1=O` registered an MIC90 of 32 µg/mL (≈ 43.6 µM).

The compound `CO/N=C1\C(=O)N(CCCN2CCN(c3cc4c(cc3F)c(=O)c(C(=O)O)cn4C3CC3)CC2)c2ccc(C)cc21` gave an MIC90 of 1 µg/mL (≈ 1.78 µM).

Turning to `O=C1C(=O)N(CCCN2CCN(c3cc4c(cc3F)c(=O)c(C(=O)O)cn4C3CC3)CC2)c2ccccc21`, the MIC90 is 0.5 µg/mL (≈ 0.964 µM).

For `CO/N=C1\C(=O)N(CCCN2CCN(c3cc4c(cc3F)c(=O)c(C(=O)OCCCN3C(=O)/C(=N/OC)c5cc(C)ccc53)cn4C3CC3)CC2)c2ccc(C)cc21`, the MIC90 turned out to be 32 µg/mL (≈ 40.4 µM).

As to `CCO/N=C1\C(=O)N(CCCN2CCN(c3cc4c(cc3F)c(=O)c(C(=O)O)cn4C3CC3)CC2)c2ccccc21`, the MIC90 came to 1 µg/mL (≈ 1.78 µM).

For the compound `CCO/N=C1\C(=O)N(CCCN2CCN(c3cc4c(cc3F)c(=O)c(C(=O)OCCCN3C(=O)/C(=N/OCC)c5cc(C)ccc53)cn4C3CC3)CC2)c2ccc(C)cc21`, the MIC90 is 64 µg/mL (≈ 78.1 µM).

In turn, `O=C1C(=O)N(CCCOC(=O)c2cn(C3CC3)c3cc(N4CCN(CCCN5C(=O)C(=O)c6ccccc65)CC4)c(F)cc3c2=O)c2ccccc21` had an MIC90 of 32 µg/mL (≈ 45.3 µM).

On to `Cc1ccc2c(c1)C(=O)C(=O)N2CCCN1CCN(c2cc3c(cc2F)c(=O)c(C(=O)O)cn3C2CC2)CC1`, for which the MIC90 came to 0.5 µg/mL (≈ 0.939 µM).

`O=C(O)c1cn(C2CC2)c2cc(N3CCNCC3)c(F)cc2c1=O` [CIPROFLOXACIN] yielded an MIC90 of 2 µg/mL (≈ 6.04 µM).

For `NNC(=O)c1ccncc1` [ISONIAZID], the MIC90 was above 128 µg/mL.

As to `CO[C@H]1/C=C/O[C@@]2(C)Oc3c(C)c(O)c4c(O)c(c(/C=N/N5CCN(C)CC5)c(O)c4c3C2=O)NC(=O)/C(C)=C\C=C\[C@H](C)[C@H](O)[C@@H](C)[C@@H](O)[C@@H](C)[C@H](OC(C)=O)[C@@H]1C` [RIFAMPIN], the MIC90 turned out to be 32 µg/mL (≈ 38.9 µM).

The test system of another assay is Mycobacterium tuberculosis. Description: Potency index, ratio of ciprofloxacin MIC90 to compound MIC90 for isoniazid/rifampicin/ethambutol-resistant Mycobacterium tuberculosis after 7 days. The class given is functional.
Conditions: not given
Take `Cc1ccc2c(c1)C(=O)C(=O)N2CCCN1CCN(c2cc3c(cc2F)c(=O)c(C(=O)O)cn3C2CC2)CC1`: the Ratio result is on record as “>=4 - 256”.

In another assay the test system is Mycobacterium tuberculosis. Description: Potency index, ratio of rifampicin MIC90 to compound MIC90 for isoniazid/rifampicin/ethambutol-resistant Mycobacterium tuberculosis after 7 days. The class given is functional.
Conditions: not given
In the case of `Cc1ccc2c(c1)C(=O)C(=O)N2CCCN1CCN(c2cc3c(cc2F)c(=O)c(C(=O)O)cn3C2CC2)CC1`, the Ratio result is “>=4 - 256”.

For another assay, the system named is Mycobacterium tuberculosis. Description: Potency index, ratio of isoniazid MIC90 to compound MIC90 for isoniazid/rifampicin/ethambutol-resistant Mycobacterium tuberculosis after 7 days. The class given is functional.
Conditions: not given
As for `Cc1ccc2c(c1)C(=O)C(=O)N2CCCN1CCN(c2cc3c(cc2F)c(=O)c(C(=O)O)cn3C2CC2)CC1`, the Ratio result was “>=4 - 256”.
